In ChEMBL document CHEMBL1157892, “Cucurbitacin E as a new inhibitor of cofilin phosphorylation in human leukemia U937 cells” (Bioorg Med Chem Lett, 2010):
Active and inactive are the calls of the source. The calls are words filed in the database; no cut-off is given here.

What was measured:
[1] = target: Signal transducer and activator of transcription 3 (Homo sapiens) (UniProt P40763); experiment: Inhibition of STAT3 phosphorylation in human U937 cells at 10 uM after 24 hrs by Western blotting; assay type: cell-based; details: U-937
Signal transducer and activator of transcription 3 (Homo sapiens), sequence (P40763 whole entry): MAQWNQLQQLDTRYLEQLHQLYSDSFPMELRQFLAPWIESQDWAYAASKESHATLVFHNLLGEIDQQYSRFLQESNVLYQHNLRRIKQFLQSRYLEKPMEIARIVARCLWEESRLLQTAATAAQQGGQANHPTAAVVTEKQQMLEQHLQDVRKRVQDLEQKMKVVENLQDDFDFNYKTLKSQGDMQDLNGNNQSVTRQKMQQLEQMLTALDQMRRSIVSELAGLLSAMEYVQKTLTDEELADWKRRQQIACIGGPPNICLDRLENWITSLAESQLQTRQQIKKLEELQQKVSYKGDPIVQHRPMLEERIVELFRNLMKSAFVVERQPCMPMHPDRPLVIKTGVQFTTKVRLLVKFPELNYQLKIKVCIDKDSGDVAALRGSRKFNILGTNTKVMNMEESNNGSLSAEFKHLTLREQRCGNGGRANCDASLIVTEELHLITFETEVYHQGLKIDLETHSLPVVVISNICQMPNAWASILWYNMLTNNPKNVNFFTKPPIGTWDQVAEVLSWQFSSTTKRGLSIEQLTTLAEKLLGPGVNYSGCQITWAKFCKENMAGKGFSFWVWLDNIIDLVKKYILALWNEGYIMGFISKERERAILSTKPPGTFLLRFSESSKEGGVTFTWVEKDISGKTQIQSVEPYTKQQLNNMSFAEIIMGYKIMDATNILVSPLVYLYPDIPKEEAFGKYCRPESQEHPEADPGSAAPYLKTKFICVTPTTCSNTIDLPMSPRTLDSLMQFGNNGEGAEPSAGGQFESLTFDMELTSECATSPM
In short: (§1)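 U937 cells at 5.0 × 10⁴ cells/mL treated 24 h and lysed with phosphatase and protease inhibitors. 60 µg protein per lane run on 10% SDS–PAGE. Western blots probed with rabbit anti-phospho-STAT3 and anti-STAT3 (1:1000), then HRP anti-rabbit (1:5000), with ECL detection.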

[2] = target: Signal transducer and activator of transcription 3 (Homo sapiens) (UniProt P40763); experiment: Inhibition of STAT3 phosphorylation in human U937 cells at 100 uM after 24 hrs by Western blotting; assay type: cell-based; details: U-937; in short: as §1
HL-60 = experiment: Cytotoxicity against human HL60 cells after 72 hrs by WST-8 assay; assay type: functional, cell-based; details: HL-60, 72 h
In short: (§2)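 Cells seeded at 5.0 × 10³ cells/100 µL/well in RPMI-1640 and exposed to compounds for 68 h. WST-8 was then added for a further 4 h. Formazan absorbance read at 450 nm (reference 655 nm). Percent inhibition calculated and IC50 read graphically from the curve.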

HT-1080 [3] = experiment: Cytotoxicity against human HT1080 cells after 72 hrs by WST-8 assay; assay type: functional, cell-based; details: HT-1080, 72 h; in short: as §2
U-937 [4] = experiment: Cell cycle arrest in human U937 cells assessed as reduction of cell population at G0/G1 phase at 100 nM after 24 hrs using propidium iodide staining by flow cytometry relative to control; assay type: functional; design: scale not given: the % may be the effect or the level left
In short: (§3)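 U937 cells at 5.0 × 10⁴ cells/mL treated 24 h, pelleted, fixed in ice-cold ethanol overnight at −20 °C, treated with DNase-free RNase (0.25 mg/mL) at 37 °C for 30 min, then stained with propidium iodide. DNA content read by flow cytometry, 20,000 cells per sample. G0/G1, S and G2/M fractions compared with untreated control.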

U-937 [5] = experiment: Cell cycle arrest in human U937 cells assessed as reduction of cell population at S phase at 100 nM after 24 hrs using propidium iodide staining by flow cytometry relative to control; assay type: functional; design: scale not given: the % may be the effect or the level left; in short: as §3
U-937 [6] = experiment: Cell cycle arrest in human U937 cells assessed as increase of cell population at G2/M phase at 100 nM after 24 hrs using propidium iodide staining by flow cytometry relative to control; assay type: functional; in short: as §3
Cofilin-1 (Homo sapiens) = Cofilin-1 (Homo sapiens) (UniProt P23528); experiment: Inhibition of cofilin phosphorylation in human U937 cells after 24 hrs by Western blotting; assay type: cell-based; details: U-937
Cofilin-1 (Homo sapiens), sequence (P23528 whole entry): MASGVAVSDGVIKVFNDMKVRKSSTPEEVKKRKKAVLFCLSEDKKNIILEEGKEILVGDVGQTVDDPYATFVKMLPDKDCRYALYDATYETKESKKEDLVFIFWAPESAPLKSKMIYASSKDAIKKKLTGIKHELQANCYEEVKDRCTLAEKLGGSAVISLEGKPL
In short: (§4)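 U937 cells at 5.0 × 10⁴ cells/mL treated 24 h, then lysed with phosphatase and protease inhibitors. Equal protein loaded on SDS–PAGE. Blots probed 1 h with rabbit antibodies (1:1000) to phospho-cofilin, phospho-LIMK1/2, cofilin and β-actin in T-TBS. Detection with HRP anti-rabbit (1:5000) and ECL.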

[7] = target: T1, LIM domain kinase 1/2 (Homo sapiens) (UniProt P53671+P53667); experiment: Inhibition of LIMK1/2 phosphorylation in human U937 cells at 0.1 to 100 nM after 24 hrs by Western blotting; assay type: cell-based; details: U-937; in short: as §4
T1 sequence (P53667 whole entry, looked up, the tested form may be a part): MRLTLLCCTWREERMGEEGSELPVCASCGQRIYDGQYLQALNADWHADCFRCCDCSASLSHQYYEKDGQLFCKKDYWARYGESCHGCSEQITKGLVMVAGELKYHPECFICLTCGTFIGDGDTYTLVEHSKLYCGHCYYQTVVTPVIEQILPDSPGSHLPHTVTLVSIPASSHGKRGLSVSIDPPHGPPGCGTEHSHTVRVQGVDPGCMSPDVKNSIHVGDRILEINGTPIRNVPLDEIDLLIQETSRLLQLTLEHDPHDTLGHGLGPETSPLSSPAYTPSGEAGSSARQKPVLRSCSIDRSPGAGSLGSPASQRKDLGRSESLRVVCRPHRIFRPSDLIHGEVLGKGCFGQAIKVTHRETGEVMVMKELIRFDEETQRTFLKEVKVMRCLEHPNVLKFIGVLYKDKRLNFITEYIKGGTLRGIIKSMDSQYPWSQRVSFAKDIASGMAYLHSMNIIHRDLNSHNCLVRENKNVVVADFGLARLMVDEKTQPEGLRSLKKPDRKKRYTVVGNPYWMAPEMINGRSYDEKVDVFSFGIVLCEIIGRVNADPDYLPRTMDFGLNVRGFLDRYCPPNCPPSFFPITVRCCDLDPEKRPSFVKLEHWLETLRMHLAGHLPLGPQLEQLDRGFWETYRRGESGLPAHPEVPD
T1 sequence (P53671 whole entry, looked up, the tested form may be a part): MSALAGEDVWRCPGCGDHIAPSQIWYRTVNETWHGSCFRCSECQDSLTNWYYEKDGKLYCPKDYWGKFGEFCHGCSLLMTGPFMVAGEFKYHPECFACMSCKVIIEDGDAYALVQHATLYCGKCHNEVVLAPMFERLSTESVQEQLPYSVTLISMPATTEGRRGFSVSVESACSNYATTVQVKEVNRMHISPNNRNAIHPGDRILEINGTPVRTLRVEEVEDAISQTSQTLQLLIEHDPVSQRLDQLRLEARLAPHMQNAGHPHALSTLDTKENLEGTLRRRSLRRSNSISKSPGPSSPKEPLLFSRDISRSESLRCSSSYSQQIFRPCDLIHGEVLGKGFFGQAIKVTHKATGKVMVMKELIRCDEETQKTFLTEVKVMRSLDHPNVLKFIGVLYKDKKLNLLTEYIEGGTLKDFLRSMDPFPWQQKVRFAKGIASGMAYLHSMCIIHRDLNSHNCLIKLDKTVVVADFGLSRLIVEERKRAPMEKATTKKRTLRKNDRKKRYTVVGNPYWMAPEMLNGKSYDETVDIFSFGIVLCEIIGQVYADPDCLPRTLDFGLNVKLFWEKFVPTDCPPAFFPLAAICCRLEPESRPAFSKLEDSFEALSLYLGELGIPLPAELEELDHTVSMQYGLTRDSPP

HT-1080 [8] = experiment: Decrease of F to G actin ratio in human HT1080 cells at 100 nM after 24 hrs; assay type: functional, cell-based
In short: (§5)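 HT1080 cells seeded at 1.0 × 10⁴ cells/100 µL/well and treated 24 h at 37 °C. Cells fixed in 4% formaldehyde, permeabilized with cold methanol and blocked. F-actin stained with Alexa 350 phalloidin and G-actin with Alexa 488 DNase I, each 15 min at rt in the dark. Fluorescence read at ex 355/em 405 and ex 480/em 520 nm. Results are mean of n = 4; Dunnett's test against control.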

U-937 [9] = experiment: Cytotoxicity against human U937 cells after 72 hrs by WST-8 assay; assay type: functional, cell-based; details: U-937, 72 h; in short: as §2
HT-1080 [10] = experiment: Decrease of F to G actin ratio in human HT1080 cells at 1000 nM after 24 hrs; assay type: functional, cell-based; in short: as §5
[11] = target: T1, LIM domain kinase 1/2 (Homo sapiens); experiment: Inhibition of LIMK1/2 phosphorylation in human U937 cells at 0.1 to 1000 nM after 24 hrs by Western blotting; assay type: cell-based; details: U-937; in short: as §4

CC(=O)OC(C)(C)/C=C/C(=O)[C@](C)(O)[C@H]1[C@H](O)C[C@@]2(C)[C@@H]3CC=C4[C@H](C[C@H](O)C(=O)C4(C)C)[C@]3(C)C(=O)C[C@]12C
Activity [1]: inactive | Activity [2]: Active

CC(=O)OC(C)(C)/C=C/C(=O)[C@](C)(O)[C@H]1[C@H](O)C[C@@]2(C)[C@@H]3CC=C4[C@@H](C=C(O)C(=O)C4(C)C)[C@]3(C)C(=O)C[C@]12C [CUCURBITACIN E]
IC50 (HL-60): 18 nM | IC50 (HT-1080 [3]): 40 nM | Activity (U-937 [4]): 37.7% | Activity (U-937 [5]): 28.1% | Activity (U-937 [6]): 34.2% | Activity [1]: inactive | Activity (Cofilin-1 (Homo sapiens)): Dose-dependent effect | Activity [7]: inactive | Activity (HT-1080 [8]): Active | IC50 (U-937 [9]): 16 nM

CC(C)(O)/C=C/C(=O)[C@](C)(O)[C@H]1[C@H](O)C[C@@]2(C)[C@@H]3CC=C4[C@@H](C=C(O)C(=O)C4(C)C)[C@]3(C)C(=O)C[C@]12C [CUCURBITACIN I]
Activity (Cofilin-1 (Homo sapiens)): Dose-dependent effect | Activity [7]: inactive | Activity (HT-1080 [10]): Active | Activity [11]: inactive
